Laboratory results from ChEMBL document CHEMBL3244252, “Adriamycin analogues. 3. Synthesis of N-alkylated anthracyclines with enhanced efficacy and reduced cardiotoxicity” (J Med Chem, 1979).

What was measured:
P388 [1] = experiment: Antitumor activity against mouse P388 cells allografted in CDF/BDF mouse assessed as survival time at 8 mg/kg, ip administered as qd on day 5, 9, 13; assay type: functional; details: route intraperitoneal
Rattus norvegicus = organism: Rattus norvegicus; experiment: Cardiotoxicity in rat assessed as minimum cumulative cardiotoxic dose by Zbinden test; assay type: toxicity, organism-based; details: in vivo
Outline: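 Zbinden cardiotoxicity assay in rats. Drug was given cumulatively, with ECG monitoring. Value is the minimum total dose (mg/kg) that causes significant ECG alterations.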

L1210 [2] = experiment: Selectivity ratio of ED50 for inhibition of DNA synthesis in mouse L1210 cells to ED50 for inhibition of RNA synthesis in mouse L1210 cells; assay type: functional
Outline: (§1)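 L1210 leukemia cells. Drugs were first dissolved in Me2SO to a final 1% Me2SO in the assay medium. Inhibition of DNA and RNA synthesis was measured separately and reported as ED50 (50% inhibitory dose, μM). Selectivity is the ratio of the DNA ED50 to the RNA ED50.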

L1210 [3] = experiment: Inhibition of DNA synthesis in mouse L1210 cells; assay type: functional; details: read-out: ED50 (the source's name); outline: as §1
Calf thymus DNA = experiment: Binding affinity to calf thymus DNA assessed as change in melting temperature; assay type: nucleic-acid assay; details: Bos taurus
Outline: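 Drug first dissolved in Me2SO to a final 5% Me2SO in the assay medium. DNA binding is read as the shift in DNA melting temperature (ΔTm). ΔTm below 1 is taken as insignificant binding.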

P388 [4] = experiment: Antitumor activity against mouse P388 cells allografted in CDF/BDF mouse assessed as survival time at 0.78 mg/kg, ip administered as qd for 1 to 9 days relative to control; assay type: functional; details: route intraperitoneal
L1210 [5] = experiment: Inhibition of RNA synthesis in mouse L1210 cells; assay type: functional; details: read-out: ED50 (the source's name); outline: as §1
P388 [6] = experiment: Antitumor activity against mouse P388 cells allografted in CDF/BDF mouse assessed as survival time at 3.13 mg/kg, ip administered as qd for 1 to 9 days relative to control; assay type: functional; details: route intraperitoneal
P388 [7] = experiment: Antitumor activity against mouse P388 cells allografted in CDF/BDF mouse assessed as survival time at 18.8 mg/kg, ip administered as qd on day 5, 9, 13; assay type: functional; details: route intraperitoneal
P388 [8] = experiment: Antitumor activity against ip dosed mouse P388 cells allografted in CDF/BDF mouse assessed as survival time administered as qd for 1 to 9 days relative to control; assay type: functional
Salmonella typhimurium [9] = experiment: Mutagenicity in Salmonella typhimurium TA98 assessed as number of revertants by Ames test in presence of microsomal activation; assay type: toxicity, organism-based; details: salmonella enterica subsp. enterica serovar typhimurium
Outline: (§2)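 Ames plate test using Salmonella typhimurium tester strain TA98. Compounds were tested over dose ranges of 0-20 to 0-100 µg/plate, depending on the compound, and the toxicity level per plate was noted. Mutagenicity is expressed as revertants produced per nmol of compound.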

Salmonella typhimurium [10] = experiment: Mutagenicity in Salmonella typhimurium TA98 assessed as number of revertants by Ames test in absence of microsomal activation; assay type: toxicity, organism-based; details: salmonella enterica subsp. enterica serovar typhimurium; outline: as §2
Salmonella typhimurium [11] = experiment: Toxicity in Salmonella typhimurium TA98 assessed as concentration required to cause mortality per plate; assay type: organism-based; details: salmonella enterica subsp. enterica serovar typhimurium
Outline: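 Ames plate test with Salmonella typhimurium tester strain TA98. Compounds were tested over ranges from 0–20 up to 0–100 µg/plate, depending on compound. The toxicity level is reported in µg/plate.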

P388 [12] = experiment: Antitumor activity against mouse P388 cells allografted in CDF/BDF mouse assessed as survival time at 37.5 mg/kg, ip administered as qd on day 5, 9, 13; assay type: functional; details: route intraperitoneal
P388 [13] = experiment: Antitumor activity against mouse P388 cells allografted in CDF/BDF mouse assessed as survival time at 1.56 mg/kg, ip administered as qd for 1 to 9 days relative to control; assay type: functional; details: route intraperitoneal
P388 [14] = experiment: Antitumor activity against mouse P388 cells allografted in CDF/BDF mouse assessed as survival time at 25 mg/kg, ip administered as qd on day 5, 9, 13; assay type: functional; details: route intraperitoneal
P388 [15] = experiment: Antitumor activity against mouse P388 cells allografted in CDF/BDF mouse assessed as survival time at 12.5 mg/kg, ip administered as qd for 1 to 9 days relative to control; assay type: functional; details: route intraperitoneal
P388 [16] = experiment: Antitumor activity against mouse P388 cells allografted in CDF/BDF mouse assessed as survival time at 3.12 mg/kg, ip administered as qd for 1 to 9 days relative to control; assay type: functional; details: route intraperitoneal

SMILES | T/C (P388 [1]) [%] | MTC (Rattus norvegicus) [mg/kg] | Ratio ED50 (L1210 [2]) | EC50 (L1210 [3]) [nM] | ΔTm (Calf thymus DNA) [°C] | T/C (P388 [4]) [%] | EC50 (L1210 [5]) [nM] | T/C (P388 [6]) [%] | T/C (P388 [7]) [%] | T/C (P388 [8]) [%] | Activity (Salmonella typhimurium [9]) [nmol⁻¹] | Activity (Salmonella typhimurium [10]) | Activity (Salmonella typhimurium [11]) [µg] | T/C (P388 [12]) [%] | T/C (P388 [13]) [%] | T/C (P388 [14]) [%] | T/C (P388 [15]) [%] | T/C (P388 [16]) [%]
COc1cccc2c1C(=O)c1c(O)c3c(c(O)c1C2=O)C[C@@](O)(C(=O)CO)C[C@@H]3O[C@H]1C[C@H](N)[C@H](O)[C@H](C)O1 [DOXORUBICIN] | 159 | 11 | 2.6 | 1500 | 13.4 | 197 | 580 | – | – | – | – | – | – | – | – | – | – | –
CCN(CC)[C@H]1C[C@H](O[C@H]2C[C@](O)(C(=O)CO)Cc3c(O)c4c(c(O)c32)C(=O)c2c(OC)cccc2C4=O)O[C@@H](C)[C@H]1O.Cl | – | – | 3.3 | 700 | 14.6 | – | 210 | 171 | – | – | – | – | – | – | – | – | – | –
COc1cccc2c1C(=O)c1c(O)c3c(c(O)c1C2=O)C[C@@](O)(C(=O)CO)C[C@@H]3O[C@H]1C[C@H](NCc2ccccc2)[C@H](O)[C@H](C)O1.Cl | – | – | 7.2 | 650 | 11.3 | – | 90 | 185 | 190 | – | – | – | – | – | – | – | – | –
CCCCCCCCCCN(CCCCCCCCCC)[C@H]1C[C@H](O[C@H]2C[C@](O)(C(C)=O)Cc3c(O)c4c(c(O)c32)C(=O)c2c(OC)cccc2C4=O)O[C@@H](C)[C@H]1O.Cl | – | – | 2.1 | 280000 | 0.1 | – | 130000 | – | – | <125 | – | – | – | – | – | – | – | –
COc1cccc2c1C(=O)c1c(O)c3c(c(O)c1C2=O)C[C@@](O)(C(=O)CO)C[C@@H]3O[C@H]1C[C@H](N2CCCCC2)[C@H](O)[C@H](C)O1.Cl | – | – | 17.5 | 700 | 15.4 | – | 40 | 190 | – | – | 1 | Non-toxic | 20 | – | – | – | – | –
COc1cccc2c1C(=O)c1c(O)c3c(c(O)c1C2=O)C[C@@](O)(C(O)CO)C[C@@H]3O[C@H]1C[C@H](NCc2ccccc2)[C@H](O)[C@H](C)O1.Cl (stereo not given in full) | – | – | 4.8 | 1400 | 7.6 | – | 290 | – | – | – | – | – | – | 135 | 176 | – | – | –
COc1cccc2c1C(=O)c1c(O)c3c(c(O)c1C2=O)C[C@@](O)(C(C)O)C[C@@H]3O[C@H]1C[C@H](N(Cc2ccccc2)Cc2ccccc2)[C@H](O)[C@H](C)O1.Cl (stereo not given in full) | – | – | 29.1 | 220000 | 0.6 | – | 7600 | – | – | – | 0.5 | Non-toxic | – | – | – | 183 | 231 | –
COc1cccc2c1C(=O)c1c(O)c3c(c(O)c1C2=O)C[C@@](O)(C(C)=O)C[C@@H]3O[C@H]1C[C@H](N)[C@H](O)[C@H](C)O1 [DAUNORUBICIN] | 132 | 14 | – | 660 | – | 160 | 330 | – | – | – | 100 | – | 5 | – | – | – | – | –
COc1cccc2c1C(=O)c1c(O)c3c(c(O)c1C2=O)C[C@@](O)(C(C)=O)C[C@@H]3O[C@H]1C[C@H](NCc2ccccc2)[C@H](O)[C@H](C)O1.Cl | – | – | 9.4 | 1600 | 10.2 | – | 170 | – | 184 | – | 0.5 | Non-toxic | – | – | – | – | – | 185
